Experimental data from different studies.
Lines come from different studies, so protocols differ.
MTNR1B: Melatonin receptor type 1B (MTNR1B, Homo sapiens, UniProt P49286)
CDK7 with cyclin H: Cyclin-dependent kinase 7, with cyclin H (CDK7, Homo sapiens, UniProt P50613)
BAZ1A: Bromodomain adjacent to zinc finger domain protein 1A (BAZ1A, Homo sapiens, UniProt Q9NRL2)
RIOK3: Serine/threonine-protein kinase RIO3 (RIOK3, Homo sapiens, UniProt O14730)

COc1ccc2ncn(CCNC(C)=O)c2c1
Emax (MTNR1B; β-arrestin recruitment, agonist; MT2): 75%

C[C@]12CC[C@@H]3c4ccc(O)cc4CC[C@H]3[C@@H]1CC[C@@H]2O
inhibition (CDK7 with cyclin H; enzyme activity, inhibitor, ADP detection; 10 µM): 38.3%

COc1cc2c(CCNC(C)=O)c[nH]c2cc1I
Emax (MTNR1B; GTPγS binding, agonist, radiometric; cell membranes): 97%

COc1ccc2cc3[n+](cc2c1OC)CCc1cc2c(cc1-3)OCO2
inhibition (CDK7 with cyclin H; enzyme activity, inhibitor, ADP detection; 10 µM): 22.3%

CCC(=O)NC1Cc2ccccc2C(c2ccccc2)C1 (centres unmarked)
Emax (MTNR1B; GTPγS binding, agonist, radiometric; cell membranes): 34%

Cc1cnc(Nc2ccc(OCCN3CCCC3)cc2)nc1Nc1cccc(S(=O)(=O)NC(C)(C)C)c1
ΔTm (BAZ1A; thermal stability, DSF; 10 µM): 0.23 °C

CCc1ccc2scc(CCNC(C)=O)c2c1
Emax (MTNR1B; cAMP, agonist, TR-FRET; CHO-K1; 20 min): 75%

Cc1ccc(S(=O)(=O)NCC(=O)N2CCC[C@H]2C(=O)N[C@@H](CCCN=C(N)N)C(=O)Nc2ccc([N+](=O)[O-])cc2)cc1
Km (Prothrombin (F2, Homo sapiens, UniProt P00734); enzyme activity, substrate, absorbance): 26.3 µM

COc1cc2c(NC3CCN(C(C)C)CC3)nc(C3CCCCC3)nc2cc1OCCCN1CCCC1
ΔTm (Histone-lysine N-methyltransferase EHMT2 (EHMT2, Homo sapiens, UniProt Q96KQ7); thermal stability, DSF; 100 µM): 4 °C

COc1cc(/C=C/C(=O)O)ccc1O
inhibition (CDK7 with cyclin H; enzyme activity, inhibitor, ADP detection; 10 µM): -9.7%

Cc1cc2c(cc1N1C(=O)c3cccc4c(Cl)ccc(c34)C1=O)n(C)c(=O)n2C
ΔTm (BAZ1A; thermal stability, DSF; 10 µM): -1 °C

Nc1ncnc2occ(-c3ccc(NC(=O)Nc4cc(C(F)(F)F)ccc4F)cc3)c12
remaining signal (RIOK3; cell-free assay, inhibitor; 20 µM): 89%

Cc1ccc(C(=O)Nc2ccc(CN3CCN(C)CC3)c(C(F)(F)F)c2)cc1C#Cc1cnc2cccnn12
remaining activity (RIOK3; enzyme activity, inhibitor; 23.5 nM): 93%

COc1cc2c(cc1OC)[C@@H]1Cc3ccc(OC)c(OC)c3CN1CC2
inhibition (CDK7 with cyclin H; enzyme activity, inhibitor, ADP detection; 10 µM): -19%
